# RGS4 pot: RGS4 potentiators or activators, primary screen, cell-based, HEK293 M3R inducible RGS4, calcium flux. 0.92% of 310,000 active. B-score at 10 µM. carbachol calcium flux Fluo4; active compounds read low;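 active = B-score of the integrated calcium signal more than 4 SD below the library mean, with starting fluorescence not abnormally high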;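 also: negative B-score means reduced calcium response which marks RGS4 activation or potentiation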
#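 Assay system: Inducible-RGS4 HEK293 cells carrying M3 receptor | Schedule: Compound preincubation 20 min at room temperature before agonist | Signal: Kinetic calcium fluorescence imaging with Fluo4-AM dye, 2 µM | Read-out basis: B score from integrated fluorescence ratio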
# MrgX1 allo act: positive allosteric modulators of MrgX1, primary screen, HEK293 cells, Fluo-4 calcium flux; Mas-related G-protein coupled receptor member X1 (Homo sapiens), Q96LB2; AID 588675, 2011; FDSS; active compounds read high; 0.63% of 310,000 active; B-score at 10 µM;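 active = plate-corrected calcium response at least 3 library SD above typical, normal starting fluorescence, not activating the receptor alone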;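 also: compound read alongside a low EC10 to EC30 dose of BAM8-22 agonist; peak minus trough fluorescence over baseline measured at the second addition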
# Target sequence (Q96LB2 whole entry, looked up): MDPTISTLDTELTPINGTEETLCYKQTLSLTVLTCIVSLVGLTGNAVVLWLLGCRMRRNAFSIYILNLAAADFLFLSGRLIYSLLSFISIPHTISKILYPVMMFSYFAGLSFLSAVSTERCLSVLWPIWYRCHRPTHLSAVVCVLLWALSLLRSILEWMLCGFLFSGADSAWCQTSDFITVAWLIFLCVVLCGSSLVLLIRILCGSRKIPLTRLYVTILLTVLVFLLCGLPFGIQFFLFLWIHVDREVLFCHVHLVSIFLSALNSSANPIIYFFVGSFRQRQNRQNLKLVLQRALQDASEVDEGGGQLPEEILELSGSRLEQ
# RGS4 inh: RGS4 inhibitors, primary screen, cell-based, HEK293 M3R inducible RGS4, calcium flux. 0.45% of 310,000 active. Fluo-4 calcium flux; active compounds read high; triggered by carbachol at its EC20. Regulator of G-protein signaling 4 (Homo sapiens), P49798. B-score at 10 µM;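 active = B-score, a plate-corrected calcium signal, over three deviations above library mean, with baseline fluorescence within five deviations of library mean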;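 also: RGS4 expression induced by doxycycline in cells with stable M3 receptor; B-score is computed from the integrated fluorescence ratio over baseline after carbachol; higher B-score means a larger calcium signal and so more RGS4 inhibition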
# Target sequence (P49798 whole entry, looked up): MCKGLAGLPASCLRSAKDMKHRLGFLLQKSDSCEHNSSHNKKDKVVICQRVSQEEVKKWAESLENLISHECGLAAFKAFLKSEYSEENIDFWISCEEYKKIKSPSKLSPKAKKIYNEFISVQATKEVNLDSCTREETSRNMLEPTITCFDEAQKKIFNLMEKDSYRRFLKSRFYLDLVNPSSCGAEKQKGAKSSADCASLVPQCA
# MrgX1 antag: antagonists of human MrgX1 receptor, primary screen, HEK293 cells, Fluo-4 calcium flux. B-score at 10 µM. BAM8-22 antagonism; active compounds read low. 1.3% of 310,000 active. Mas-related G-protein coupled receptor member X1 (Homo sapiens), Q96LB2;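 active = calcium-response B-score plate-corrected more than 3 library SD below zero, starting fluorescence within 5 deviations, no agonist response on first addition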;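 also: peak minus trough fluorescence over baseline after final BAM8-22 challenge near maximal dose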
# MrgX1 agonist: agonists of human MrgX1 receptor, primary screen, HEK293 cells, Fluo-4 calcium flux; Fluo-4 calcium fluorescence, agonist mode; active compounds read high; 0.44% of 310,000 active; Mas-related G-protein coupled receptor member X1 (Homo sapiens), Q96LB2; B-score at 10 µM; AID 588627, 2011;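 active = calcium response B-score plate-corrected fluorescence ratio at least 3 library SD, with starting fluorescence B-score inside 5 SD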
#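 Test system: HEK293 cells stably expressing human MrgX1 receptor; amount: 15,000 cells per well; doses: compound delivered in addition one of three; times: overnight plating before 1 h dye loading; detection: Fluo-4 NW calcium-flux fluorescence, kinetic read; read-out basis: B-scored fluorescence response ratio; controls: positive and negative controls per plate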
# MrgX1 ant reconf: MrgX1 receptor antagonists, duplicate retest, confirmation, HEK293 cells, Fluo-4 calcium flux. shares compounds with MrgX1 antag. BAM8-22 calcium flux; active compounds read low. remaining BAM8-22 calcium response % of control (active compounds read low), % at 10 µM. 19% of 2,300 active;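 active = remaining agonist calcium response no higher than 100% minus 3 SD of agonist-only control wells, with starting fluorescence near control levels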;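 also: agonist BAM8-22 given at a near maximal EC90 to ECmax level; peak minus minimum fluorescence divided by baseline after agonist addition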
# HEK293 Ca flux: nonspecific calcium signal in parental HEK293, confirmation, counter-screen for MrgX1 antagonist project, parental HEK293 cells, Fluo-4 calcium flux; shares compounds with MrgX1 antag; Fluo-4 calcium fluorescence, FDSS; fluorescence ratio F(max-min)/F0 at 10 µM; 2% of 4,000 active;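 active = duplicate-averaged calcium fluorescence ratio at least three times the standard deviation of buffer wells, a nonspecific response in parental cells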
# HEK293 Ca counter: calcium response in parental HEK293 cells, primary screen, counter-screen for MrgX1 allosteric activator project, cell-based, Fluo-4 calcium flux, duplicate; Fluo-4 fluorescence ratio; active compounds read high; 0.4% of 4,000 active; shares compounds with MrgX1 antag; fluorescence ratio F(max-min)/F0 at 10 µM;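 active = calcium fluorescence ratio, averaged over duplicates, at least 3 SD of the buffer-well ratio, meaning a nonspecific response in receptor-free cells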;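 also: untransfected parental HEK293 lacking MrgX1 used as counterscreen for MrgX1 allosteric activators; fluorescence change taken during the second addition on a kinetic imager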
# HEK293 Ca cntr2: calcium response in parental HEK293 cells, primary screen, counter-screen for MrgX1 agonist project, cell-based, Fluo-4 calcium flux, duplicate, agonist mode; shares compounds with MrgX1 antag; fluorescence ratio F(max-min)/F0 at 10 µM; AID 624115, 2012; 8.7% of 4,000 active; Fluo-4 calcium fluorescence (FDSS); active compounds read high;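 active = calcium fluorescence ratio at least three times the spread of buffer wells, meaning a non-specific response in parental cells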
# Active calls of the source: *; i = inactive; nt = no result shown. The list is not random: actives were taken first. Their share in the collection is about 3.5%.
SMILES,RGS4 pot,MrgX1 allo act,RGS4 inh,MrgX1 antag,MrgX1 agonist,MrgX1 ant reconf,HEK293 Ca flux,HEK293 Ca counter,HEK293 Ca cntr2
CCCNC(=O)c1ccc(Cn2cc(-c3ccc(OC)cc3)nc2C(C)N)cc1 (stereo not given),i,i,i,i,i,nt,nt,nt,nt
O=C(O)CCCCCN1C(=O)C2CCCCC2C1=O (stereo not given),i,i,i,i,i,nt,nt,nt,nt
Cc1ccc(NC(=O)NCC2CC2(Cl)Cl)cc1 (stereo not given),i,i,i,i,i,nt,nt,nt,nt
COC(=O)c1sc(-c2ccc(C(C)(C)C)cc2)cc1NC(=O)COCC(=O)O,i,i,i,-4.7*,i,68%*,i,i,60*
CCOc1ccccc1NC(=O)COC(=O)C(CC)c1ccccc1 (stereo not given),i,i,i,i,i,nt,nt,nt,nt
COCC(=O)Nc1ncc(S(=O)(=O)c2ccc([N+](=O)[O-])cc2)s1,i,i,i,i,i,nt,nt,nt,nt
Cc1ccc(C(=O)CN2C(=O)C(=O)N(Cc3ccccc3)C2=O)cc1,i,i,i,-6.4*,i,80%*,i,i,i
Cc1ccc(S(=O)(=O)N(CC(=O)Nc2ccccc2C(=O)O)c2cccc(Cl)c2C)cc1,i,i,i,-7.1*,i,i,i,i,i
Cc1[nH]c2ccccc2c1C(=O)CN1CCC(C(N)=O)(N2CCCCC2)CC1,i,i,i,-5.8*,i,i,i,i,i
OC(CCN1CCCCC1)(c1ccccc1)c1ccccc1,i,i,i,-7.1*,i,i,i,i,i
COC(=O)c1cc(S(=O)(=O)Nc2cccc(C)c2C)cn1C,i,i,i,i,i,nt,nt,nt,nt
CCC1CCCCN1S(=O)(=O)c1ccc(C(=O)Nc2nnc(C3=COCCO3)o2)cc1 (stereo not given),i,i,i,i,i,nt,nt,nt,nt
Cc1sc(NC(=O)c2sc3nc4c(C)cccc4cc3c2N)c(C#N)c1C,i,i,i,-6.2*,i,60%*,i,i,i
Cc1[nH]c(=O)[nH]c(=O)c1S(=O)(=O)N(CC(C)C)CC(C)C,i,i,i,i,i,nt,nt,nt,nt
CCOC(=O)c1ccc(-c2c(C(=O)OCC)oc3cc(O)c(CC)cc3c2=O)o1,i,i,i,-4.8*,i,80%*,i,i,i
O=C(Nc1cccc(O)c1)c1cc(S(=O)(=O)N2CCCC2)ccc1Cl,i,i,i,-5.1*,i,i,i,i,i
COc1ccc(/C=C2\Oc3cc(OCC(=O)N4CCC(C(=O)O)CC4)ccc3C2=O)c(OC)c1,i,i,i,i,i,nt,nt,nt,nt
CCOC(=O)C1CCN(C(=O)CCc2ccccc2)CC1,i,i,i,-7.9*,i,i,i,i,i
COc1ccc(-c2cc(C(=O)Nc3ccc(F)cc3F)no2)cc1,i,i,i,i,i,nt,nt,nt,nt
Cc1cccn2cc(-c3c[nH]c4ccccc34)nc12,i,i,i,i,i,nt,nt,nt,nt

# Bioassay records as filed in PubChem BioAssay.
